Active and inactive are the calls of the source. The calls are words filed in the database; no cut-off is given here.
Assays:
[1] = Selectivity index, ratio of CC50 for human Huh7.5.1 cells to EC50 for ZIKV infected in human Huh7.5.1 cells; type: toxicity, cell-based; details: read-out: Ratio CC50/EC50
Method in brief: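 SI from two assays. Antiviral: Huh7.5.1 cells infected with DENV II or ZIKV at MOI 0.1; viral RNA measured by qRT-PCR after 3 days; EC50 taken at 50% RNA reduction. Cytotoxicity: cells seeded at 1×10^4/well, given serially diluted compound for 48 h, then WST-1 absorbance (OD450/OD630) read for CC50.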

Hepatitis C virus [2] = experiment: Antiviral activity against EGFP-fused HCV JFH-1 harboring K78E/E2-G451R/NS3-M260K/NS5A-T462I mutation infected in human Huh7.5.1 cells assessed as reduction in viral RNA level after 2 days in presence of boceprevir by qRT-PCR analysis; type: functional, organism-based; details: Hepacivirus hominis
Method in brief: (§1)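 Huh7.5.1 cells at 1×10^4/well, grown overnight at 37 °C. HCVcc was mixed with serially diluted compound (top 30 or 6 μM), given alone or with the named drug, and added to the cells. Viral RNA was read by qRT-PCR after 2 days. EC50 is the concentration giving 50% RNA reduction.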

[3] = test system: Respiratory syncytial virus; experiment: Antiviral activity against RSV infected in African green monkey Vero cells assessed as inhibition of viral replication measured after 5 to 7 days by plaque formation assay; type: functional, organism-based; details: human respiratory syncytial virus
Method in brief: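 Vero cells at 2×10^4/well were cultured 18 h, then infected with RSV at 2000 TCID50/ml. Compound (0.01–20 µM) was added immediately. Viral amount was measured by plaque formation assay.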

[4] = test system: Human immunodeficiency virus; experiment: Antiviral activity against HIV pseudotyped virions infected in human HEK293T cells cotransfected with envelope deficient pNL4-3.luc.R-E- plasmid and VSVG plasmid assessed as inhibition of HIV replication preincubated for 15 mins followed by viral infection and measured at 48 hrs post-infection by luciferase based luminescence method; type: functional, organism-based; details: Human immunodeficiency virus 1, HEK-293T
Method in brief: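 VSV-G-pseudotyped HIV (pNL4-3.luc.R-E-) was made in HEK293T by calcium phosphate transfection, collected at 48 h and diluted to 0.2 ng p24/ml. HEK293T cells in 24-well plates got compound 15 min before 0.5 mL pseudovirus. Cells were lysed 48 h post-infection for luciferase.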

Hepatitis C virus [5] = experiment: Antiviral activity against EGFP-fused HCV JFH-1 harboring K78E/E2-G451R/NS3-M260K/NS5A-T462I mutation infected in human Huh7.5.1 cells assessed as combination index after 2 days in presence of boceprevir by qRT-PCR analysis; type: functional, Hepacivirus hominis
Method in brief: (§2)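 In HCVcc-infected Huh7.5.1 cells (1×10^4/well, overnight, 37 °C), compound was given at various concentrations alone or with the named approved antiviral. After 2 days HCV RNA was quantified by qRT-PCR to derive the combination index.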

Hepatitis C virus [6] = experiment: Antiviral activity against EGFP-fused HCV JFH-1 harboring K78E/E2-G451R/NS3-M260K/NS5A-T462I mutant infected in human Huh7.5.1 cells assessed as reduction in viral RNA level after 2 days by qRT-PCR analysis; type: functional, organism-based; method in brief: as §1
[7] = Selectivity index, ratio of CC50 for HEK293T cells to EC50 for HIV pseudotyped virions infected in HEK293T cells; type: toxicity, cell-based; details: human, read-out: Ratio CC50/EC50
Method in brief: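 HIV pseudovirus made from VSVG plus env-deficient pNL4-3.luc.R-E- in HEK293T cells and diluted to 0.2 ng p24/ml. Target HEK293T cells were given compound 15 min before infection and lysed 48 h post-infection. CC50 by 48 h WST-1 viability (OD450/OD630).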

[8] = biological target: Heat shock protein HSP90 (Homo sapiens) (UniProt P07900+P08238); experiment: Binding affinity to HSP90 (unknown origin); type: protein assay
Hepatitis C virus [9] = experiment: Antiviral activity against EGFP-fused HCV JFH-1 harboring K78E/E2-G451R/NS3-M260K/NS5A-T462I mutation infected in human Huh7.5.1 cells assessed as reduction in viral RNA level after 2 days in presence of ribavirin by qRT-PCR analysis; type: functional, organism-based; details: Hepacivirus hominis; method in brief: as §1
[10] = Selectivity index, ratio of CC50 for African green monkey Vero cells to EC50 for SFTSV infected in African green monkey Vero cells; type: toxicity; details: read-out: Ratio CC50/EC50
Method in brief: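 Vero cells infected with SFTSV at MOI 0.01; virus titre measured 4 days after infection. The cytotoxicity arm used 1×10^4 cells/well with 48 h of serially diluted compound, then a WST-1 absorbance read (OD450/OD630) for CC50. SI is CC50/EC50.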

[11] = Selectivity index, ratio of CC50 for African green monkey Vero cells to EC50 for RSV infected in African green monkey Vero cells; type: toxicity; details: read-out: Ratio CC50/EC50
Hepatitis C virus [12] = experiment: Antiviral activity against EGFP-fused HCV JFH-1 harboring K78E/E2-G451R/NS3-M260K/NS5A-T462I mutation infected in human Huh7.5.1 cells assessed as combination index after 2 days in presence of sofosbuvir by qRT-PCR analysis; type: functional, Hepacivirus hominis; method in brief: as §2
Influenza A virus = experiment: Antiviral activity against Gaussia tagged Influenza A virus (A/Puerto Rico/8/34(H1N1)) infected in MDCK cells assessed as inhibition of H1N1 replication measured at 24 hrs post infection by luciferase reporter gene assay; type: functional, organism-based; details: A/Puerto Rico/8/1934(H1N1)
Method in brief: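 MDCK cells at 1×10^5/well, cultured overnight, were infected with A/PR/8/34(H1N1)-Gaussia luciferase at MOI 0.1. Compound (0.05–20 µM) was added immediately. Luminescence or qRT-PCR was read at 24 hpi; EC50 is 50% reduction.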

Huh7.5.1 = experiment: Antiviral activity against EGFP-fused HCV JFH-1 harboring K78E/E2-G451R/NS3-M260K/NS5A-T462I mutant infected in human Huh7.5.1 cells assessed as inhibition of viral entry at 0.01 uM preincubated for 2 hrs at 4 degC followed by virus/compound mixture wash-out and subsequent compound addition and measured up to 10 hrs at 37 degC; type: functional, cell-based
Method in brief: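 Time-of-addition: Huh7.5.1 cells were bound with HCVcc at 4 °C for 2 h. Unbound virus was removed, cells were shifted to 37 °C (T = 0), and compound was added at different time points afterwards. Anti-CD81 antibody served as the entry-inhibitor control.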

[13] = Cytotoxicity against human Caco2 cells infected with MERS-CoV measured after 48 hrs by WST1 assay; type: cell-based, Caco-2
Method in brief: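 Cells at 1×10^4/well, cultured overnight at 37 °C, were incubated 48 h with serially diluted compound. Viability was read by WST-1 absorbance (OD450/OD630).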

[14] = Selectivity index, ratio of CC50 for African green monkey Vero cells to EC50 for CHIKV infected in African green monkey Vero cells; type: toxicity; details: read-out: Ratio CC50/EC50
Dengue virus = experiment: Antiviral activity against DENV infected in human Huh7.5.1 cells assessed as inhibition of viral replication measured after 3 days by qRT-PCR analysis; type: functional, organism-based; details: Huh-7.5.1, 72 h
Method in brief: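 Huh7.5.1 cells were infected with DENV II or ZIKV at MOI 0.1 and treated with compound. Viral RNA was quantified by qRT-PCR after 3 days. EC50 is 50% reduction of RNA level.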

Hepatitis C virus [15] = experiment: Antiviral activity against EGFP-fused HCV JFH-1 harboring K78E/E2-G451R/NS3-M260K/NS5A-T462I mutation infected in human Huh7.5.1 cells assessed as combination index after 2 days in presence of cyclosporin A by qRT-PCR analysis; type: functional, Hepacivirus hominis; method in brief: as §2

In the case of CCN(CC)c1ccc(Oc2ccc(-c3[nH]c4cccc(F)c4c(=O)c3C)cc2F)cc1, the selectivity ratio [1] is reported as > 125, the Activity (Hepatitis C virus [2]) is reported as “Dose-dependent effect” and the EC50 [3] is reported as 60 nM. The EC50 [4] was 13 nM, the CI (Hepatitis C virus [5]) was >50 and the Activity (Hepatitis C virus [6]; Hepacivirus hominis) was “Dose-dependent effect”. The EC50 (Hepatitis C virus [6]; JFH-1, Huh-7.5.1, 48 h) was 5 to 7 nM, the selectivity ratio [7] was > 96 and the Activity [8] was “inactive”. The Activity (Hepatitis C virus [9]) was “Dose-dependent effect”, the selectivity ratio [10] was > 8 and the selectivity ratio [11] was > 41. For the same compound, the CI (Hepatitis C virus [12]) was >50, the EC50 (Influenza A virus) was 240 nM and the inhibition (Huh7.5.1) was “Active”. The CC50 at 48 h [13] was > 2500 nM, the selectivity ratio [14] was > 10 and the EC50 (Dengue virus) was 7 nM. The CI (Hepatitis C virus [15]) was >50.

— ChEMBL document CHEMBL4334439, “Discovery, Optimization, and Target Identification of Novel Potent Broad-Spectrum Antiviral Inhibitors” (J Med Chem, 2019)
